Calls of active or inactive are those of the source. No cut-off for these calls is given here.
What was measured:
[1] = molecular target: T1, Gamma-aminobutyric acid receptor subunit alpha-5 (Homo sapiens, UniProt P18507+P31644+P47870); experiment: Binding affinity to GABAA alpha-5-beta-2-gamma-2 receptor
T1 sequence (P31644 whole entry): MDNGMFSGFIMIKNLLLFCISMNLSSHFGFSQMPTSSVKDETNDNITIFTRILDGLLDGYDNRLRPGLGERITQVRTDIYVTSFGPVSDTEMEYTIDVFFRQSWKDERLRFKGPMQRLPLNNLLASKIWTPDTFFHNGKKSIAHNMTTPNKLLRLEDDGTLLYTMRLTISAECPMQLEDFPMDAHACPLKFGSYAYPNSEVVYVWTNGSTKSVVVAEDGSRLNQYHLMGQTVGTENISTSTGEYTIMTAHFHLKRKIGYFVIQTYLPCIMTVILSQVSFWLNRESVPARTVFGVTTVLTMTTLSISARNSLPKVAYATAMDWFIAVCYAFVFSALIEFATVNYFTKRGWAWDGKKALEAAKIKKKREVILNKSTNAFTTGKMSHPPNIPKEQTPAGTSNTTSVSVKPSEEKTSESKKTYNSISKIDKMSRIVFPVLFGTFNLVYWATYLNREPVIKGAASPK
Method in brief: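 Sf-9 insect cells infected with baculovirus carrying α5, β2 and γ2 subunits in equimolar ratio (2 MOI), harvested 60 h post-infection, then homogenized in 50 mM Tris-HCl pH 7.7. Incubated 90 min at 0 °C in triplicate; filtration and scintillation counting.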

[2] = molecular target: T2, Gamma-aminobutyric acid receptor subunit alpha-1 (Homo sapiens, UniProt P14867+P18507+P47870); experiment: Binding affinity to GABAA alpha-1-beta-2-gamma-2 receptor
T2 sequence (P14867 whole entry): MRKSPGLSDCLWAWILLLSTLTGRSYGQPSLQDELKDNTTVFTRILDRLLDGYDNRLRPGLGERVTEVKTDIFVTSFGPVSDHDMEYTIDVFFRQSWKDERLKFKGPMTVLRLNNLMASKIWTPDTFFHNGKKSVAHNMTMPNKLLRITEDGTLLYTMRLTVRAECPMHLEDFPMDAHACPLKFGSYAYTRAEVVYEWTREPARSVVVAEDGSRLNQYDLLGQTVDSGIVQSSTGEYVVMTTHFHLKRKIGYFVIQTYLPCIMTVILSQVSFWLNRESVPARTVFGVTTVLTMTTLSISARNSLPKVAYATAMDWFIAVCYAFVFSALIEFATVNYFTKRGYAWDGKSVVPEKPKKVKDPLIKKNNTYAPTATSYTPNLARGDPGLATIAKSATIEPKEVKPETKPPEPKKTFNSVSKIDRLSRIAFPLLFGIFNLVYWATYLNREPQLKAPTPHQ

[3] = molecular target: T3, GABA-A receptor; alpha-1/beta-3/gamma-2 (Homo sapiens, UniProt P14867+P18507+P28472); experiment: Binding affinity to GABAA alpha-1-beta-3-gamma-2 receptor; format: protein-complex assay
T3 sequence (P14867 whole entry): T2 sequence (P14867 whole entry)
T3 sequence (P18507 whole entry): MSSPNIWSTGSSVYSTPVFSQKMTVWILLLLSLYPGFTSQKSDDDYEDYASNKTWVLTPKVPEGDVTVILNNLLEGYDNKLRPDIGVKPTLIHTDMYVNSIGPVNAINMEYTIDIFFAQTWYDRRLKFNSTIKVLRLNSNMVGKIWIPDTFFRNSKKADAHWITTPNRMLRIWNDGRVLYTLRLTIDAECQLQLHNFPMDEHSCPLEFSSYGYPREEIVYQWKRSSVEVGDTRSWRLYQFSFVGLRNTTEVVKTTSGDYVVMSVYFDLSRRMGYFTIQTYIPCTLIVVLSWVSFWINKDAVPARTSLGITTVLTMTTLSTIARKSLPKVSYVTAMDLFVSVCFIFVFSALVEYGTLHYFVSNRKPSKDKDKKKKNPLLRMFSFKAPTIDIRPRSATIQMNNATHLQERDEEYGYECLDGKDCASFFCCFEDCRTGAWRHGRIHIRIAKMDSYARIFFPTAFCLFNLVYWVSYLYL
T3 sequence (P28472 whole entry): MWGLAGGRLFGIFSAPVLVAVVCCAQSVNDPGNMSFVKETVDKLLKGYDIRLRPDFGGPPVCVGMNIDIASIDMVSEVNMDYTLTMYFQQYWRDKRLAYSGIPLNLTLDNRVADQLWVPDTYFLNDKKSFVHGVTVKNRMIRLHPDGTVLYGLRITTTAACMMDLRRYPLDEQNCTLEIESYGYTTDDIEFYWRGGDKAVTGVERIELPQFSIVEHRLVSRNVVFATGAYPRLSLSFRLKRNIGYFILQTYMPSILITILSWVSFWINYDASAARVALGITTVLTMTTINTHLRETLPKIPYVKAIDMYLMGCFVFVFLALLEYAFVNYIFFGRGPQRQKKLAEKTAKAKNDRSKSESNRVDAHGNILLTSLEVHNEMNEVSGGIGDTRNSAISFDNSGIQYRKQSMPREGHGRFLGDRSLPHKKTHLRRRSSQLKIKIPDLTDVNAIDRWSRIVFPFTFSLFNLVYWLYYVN

[4] = molecular target: T1, Gamma-aminobutyric acid receptor subunit alpha-5; experiment: Displacement of [3H]Ro15-4513 from GABAA alpha-5-beta-2-gamma-2 receptor expressed in Sf9 baculovirus system
Method in brief: (§1)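 Homogenates of Sf-9 cells infected 60 h earlier with baculoviruses for each of the three subunits (2 MOI, equimolar), in 50 mM Tris-HCl pH 7.7. Competition against 0.5–1.0 nM [3H]-Ro15-4513, with unlabeled ligand from 40 pM to 10 µM (ethanol below 0.1%). Incubated 90 min at 0 °C, in triplicate. Separated by rapid filtration and read by scintillation counting.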

[5] = molecular target: T2, Gamma-aminobutyric acid receptor subunit alpha-1; experiment: Displacement of [3H]Ro15-4513 from GABAA alpha-1-beta-2-gamma-2 receptor expressed in Sf9 baculovirus system; method in brief: as §1
[6] = Selectivity for GABAA alpha-5-beta-3-gamma-2 receptor over GABAA alpha-3-beta-3-gamma-2 receptor
[7] = molecular target: T4, GABA-A receptor; alpha-6/beta-3/gamma-2 (Homo sapiens, UniProt P18507+P28472+Q16445); experiment: Activity at GABAA alpha-6-beta-3-gamma-2 receptor expressed in Xenopus oocytes assessed as potentiation of GABA-induced chloride current at 1 uM; format: cell-based; conditions: Oocyte
T4 sequence (Q16445 whole entry, one chain of several): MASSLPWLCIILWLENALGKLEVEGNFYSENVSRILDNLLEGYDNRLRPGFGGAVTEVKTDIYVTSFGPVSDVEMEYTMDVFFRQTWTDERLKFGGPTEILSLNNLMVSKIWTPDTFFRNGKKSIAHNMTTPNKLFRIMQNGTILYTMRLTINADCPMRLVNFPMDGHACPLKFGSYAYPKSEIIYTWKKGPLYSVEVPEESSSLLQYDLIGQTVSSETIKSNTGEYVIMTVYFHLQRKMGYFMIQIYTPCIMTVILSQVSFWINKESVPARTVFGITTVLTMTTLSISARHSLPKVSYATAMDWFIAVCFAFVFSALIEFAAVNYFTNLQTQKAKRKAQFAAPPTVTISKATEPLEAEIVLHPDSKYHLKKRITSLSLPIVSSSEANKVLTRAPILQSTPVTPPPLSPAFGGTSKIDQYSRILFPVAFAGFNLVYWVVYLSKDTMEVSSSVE

[8] = Selectivity for GABAA alpha-5-beta-3-gamma-2 receptor over GABAA alpha-1-beta-3-gamma-2 receptor
[9] = molecular target: T5, GABA A receptor alpha-4/beta-3/gamma-2 (Homo sapiens, UniProt P18507+P28472+P48169); experiment: Binding affinity to GABAA alpha-4-beta-3-gamma-2 receptor; format: protein-complex assay
T5 sequence (P48169 whole entry, one chain of several): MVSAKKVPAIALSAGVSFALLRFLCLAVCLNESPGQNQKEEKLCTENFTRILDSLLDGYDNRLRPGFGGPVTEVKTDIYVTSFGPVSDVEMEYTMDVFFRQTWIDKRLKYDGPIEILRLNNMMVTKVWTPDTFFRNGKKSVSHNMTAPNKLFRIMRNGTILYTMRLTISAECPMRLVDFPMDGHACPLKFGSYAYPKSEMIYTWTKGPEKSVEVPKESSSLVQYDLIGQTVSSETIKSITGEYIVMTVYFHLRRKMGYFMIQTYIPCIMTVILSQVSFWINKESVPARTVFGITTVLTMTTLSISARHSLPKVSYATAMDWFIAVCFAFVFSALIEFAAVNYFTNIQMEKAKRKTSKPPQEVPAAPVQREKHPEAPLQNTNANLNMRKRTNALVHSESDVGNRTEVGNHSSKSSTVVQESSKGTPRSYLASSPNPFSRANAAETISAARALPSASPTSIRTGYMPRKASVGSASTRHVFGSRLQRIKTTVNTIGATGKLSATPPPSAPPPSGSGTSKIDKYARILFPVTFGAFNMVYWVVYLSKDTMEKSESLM

[10] = molecular target: GABA-A receptor; alpha-2/beta-3/gamma-2 (Homo sapiens) (UniProt P18507+P28472+P47869); experiment: Activity at GABAA alpha-2-beta-3-gamma-2 receptor expressed in Xenopus oocytes assessed as potentiation of GABA-induced chloride current at 1 uM; format: cell-based; conditions: Oocyte
[11] = molecular target: T5, GABA A receptor alpha-4/beta-3/gamma-2; experiment: Activity at GABAA alpha-4-beta-3-gamma-2 receptor expressed in Xenopus oocytes assessed as potentiation of GABA-induced chloride current at 1 uM; format: cell-based; conditions: Oocyte
[12] = Selectivity for GABAA alpha-5-beta-3-gamma-2 receptor over GABAA alpha-2-beta-3-gamma-2 receptor
[13] = molecular target: T4, GABA-A receptor; alpha-6/beta-3/gamma-2; experiment: Binding affinity to GABAA alpha-6-beta-3-gamma-2 receptor; format: protein-complex assay
[14] = Selectivity for GABAA alpha-5-beta-3-gamma-2 receptor over GABAA alpha-6-beta-3-gamma-2 receptor
Mus musculus [15] = experiment: Anticonvulsant activity in C57BL/6J mouse assessed as inhibition of increase in excitatory tone in brain at 30 mg/kg, ip; format: functional, organism-based; parameters: dose 30 mg/kg
Mus musculus [16] = experiment: Inhibition of scopolamine-induced impairment of contextual memory in C57BL/6J mouse at 10 mg/kg, ip after 24 hrs; format: functional, organism-based; parameters: dose 10 mg/kg
Method in brief: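 Male C57Bl/6 mice, 7–12 weeks old, given ip vehicle (0.9% saline with 2.5% encapsin), scopolamine 1.5 mg/kg, or scopolamine plus ligand. After 20 min: context exposure, then three 33 s tones (85 dB, 2.9 kHz), each ending with a 0.75 mA footshock. Freezing scored over 4 min in the same context 24 h later.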

[17] = Selectivity for GABAA alpha-5-beta-3-gamma-2 receptor over GABAA alpha-4-beta-3-gamma-2 receptor

Compound	Kd [1]	Kd [2]	Ki [3]	other results
CCCOc1cc2c(cn1)[nH]c1ccccc12	591 nM	5 nM		
Cn1c(=O)c2cc(Cl)ccc2n2cnc(CO)c12			> 300 nM	Ki [1]: > 300 nM
CN1C(=O)CN=C(c2ccccc2)c2ccccc21				IC50 [4]: > 10000 nM; IC50 [5]: > 10000 nM
Cn1c(=O)c2cc(Cl)ccc2n2cnc(CCl)c12			500 nM	Ki [1]: 500 nM
Cn1c(=O)c2cc(Cl)ccc2n2cnc(C(=O)OC(C)(C)C)c12			17.3 nM	Ki [1]: 0.65 nM
Nc1c(C(=O)c2ccc(Cl)cc2)sc2ccccc12				IC50 [4]: 1000 nM; IC50 [5]: 1000 nM
Cc1nn(Cc2nc(-c3cccc([N+](=O)[O-])c3)cs2)c(C)c1Br				IC50 [4]: > 10000 nM; IC50 [5]: > 10000 nM
CSc1nccc(-c2ccc(S(=O)(=O)Nc3ccc(Cl)cc3)s2)n1				IC50 [4]: > 10000 nM; IC50 [5]: 470 nM
Cn1c(=O)c2cc(C#C[Si](C)(C)C)ccc2n2cnc(C(=O)OC(C)(C)C)c12	58 nM	197 nM		
CC(=O)c1ncn2c3ccc(Cl)cc3c(=O)n(C)c12			17500 nM	Ki [1]: 2610 nM
CCOC(=O)c1ncn2c1C1CCCN1C(=O)c1cc(C#C[Si](C)(C)C)ccc1-2 (stereo unspecified)	4 nM	200 nM		
CCCCC(=O)c1ncn2c3ccc(Cl)cc3c(=O)n(C)c12			1580 nM	Ki [1]: 166 nM
COCc1ncn2c1CN(C)C(=O)c1cc(Cl)ccc1-2			920 nM	Selectivity Index [6]: 20; Activity [7]: 4%; Selectivity ratio [8]: 20; Ki [9]: > 300 nM; Activity [10]: 4%; Activity [11]: 4%; Selectivity ratio [12]: 20; Ki [13]: 9000 nM; Activity [14]: 20; Activity (Mus musculus [15]): Active; Activity (Mus musculus [16]): Active; Activity [17]: 20
CSC1SC(C(=O)c2ccc(Cl)cc2)C2CC(C)(C)CC(=O)C12 (stereo unspecified)				IC50 [4]: 210 nM; IC50 [5]: 580 nM
CCOCc1ncn2c3ccc(Cl)cc3c(=O)n(C)c12			500 nM	Ki [1]: 83 nM
CCOC(=O)c1[nH]cc2nc3cc(OC)c(OC)cc3c-2c1CC	1 nM	8 nM		
CCOC(=O)c1ncn2c3ccc(C#C[Si](C)(C)C)cc3c(=O)n(C)c12	5 nM	121 nM		

Compound	Kd [1]	Kd [2]	Ki [3]	other results
COc1ccc(-n2nc3c4ccccc4[nH]cc-3c2=O)cc1	5 nM	0.1 nM		
CC(=O)NC1N=C(c2ccccc2)c2ccccc2NC1=O (stereo unspecified)				IC50 [4]: > 10000 nM; IC50 [5]: > 10000 nM
O=C1C2C=Nc3ccccc3C2=NN1c1ccc(Cl)cc1 (stereo unspecified) [CGS-9896]	40 nM	0.3 nM		
C#Cc1ccc2c(c1)C(c1ccccc1)=NCC(=O)N2C	7 nM	76 nM		
Cn1c(=O)c2cc(Cl)ccc2n2cnc(C(=O)OCC3CC3)c12			16.4 nM	Ki [1]: 9.8 nM
CCOC(=O)c1ncn2c1[C@@H]1CCN1C(=O)c1cc(C#C[Si](C)(C)C)ccc1-2	2.6 nM	83 nM		
CSC1SC(C(=O)c2cccc([N+](=O)[O-])c2)C2CC(C)(C)CC(=O)C12 (stereo unspecified)				IC50 [4]: > 10000 nM; IC50 [5]: > 10000 nM
CCc1ncn2c3ccc(Cl)cc3c(=O)n(C)c12			408 nM	Ki [1]: 182 nM
CCOC(=O)c1cc2c(cn1)[nH]c1ccccc12		1 nM		
CCOc1cc2c(cn1)[nH]c1ccccc12	826 nM	1.2 nM		
CC(C)(C)OC(=O)c1cc2c3ccccc3nc-2c[nH]1	111 nM	1 nM		
COCc1c(C(=O)OC(C)C)ncc2[nH]c3ccc(OCc4ccccc4)cc3c12 [ABECARNIL]	8.4 nM	1 nM		
CCCCCc1ncn2c3ccc(Cl)cc3c(=O)n(C)c12			2050 nM	Ki [1]: 369 nM
COC(=O)c1cc2c(cn1)[nH]c1ccccc12 [BETA-CCM]	58 nM	1 nM		
O=C1C2C=Nc3ccccc3C2=NN1c1ccccc1 (stereo unspecified) [CGS-8216]	200 nM	8.3 nM		
CSC1SC(C(=O)c2ccc(Cl)cc2)C2CCCC(=O)C12 (stereo unspecified)				IC50 [4]: 550 nM; IC50 [5]: 580 nM
